Data taken from publication PMC4455945 (Journal of the American Chemical Society, 2015).
pIC50: −log10 of the molar value. Each block holds one compound with its values, some of them ahead of it. Peptide text beside a SMILES is read from it. * marks the point of attachment. Cbz = O=C(OCc1ccccc1)*

What was measured:
Purified 26S proteasome = Purified 26S proteasome (Homo sapiens, UniProt P20618+P28074); assay: Cleavage of Suc-LLVY-AMC by purified 26S proteasome; assay type: biochemical
HEK-293T cells = assay: Cell viability of HEK-293T cells; assay type: cell-based; details: concentration of 100 μM
In short: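 HEK-293T cells were tested alongside multiple myeloma lines after exposure to test peptoids. Viability was read as fluorescence (RFU).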

HEK293-T cells = assay: Anti-Ub Western blot of poly-ubiquitin conjugates in HEK293-T cells; assay type: cell-based; details: relative to vehicle-treated cells
Rpn13 [1] = biological target: T1, Rpn13 (Homo sapiens, UniProt Q16186); assay: FP competition against fluorescently labeled 11 bound to Rpn13; assay type: binding; details: increasing amounts of competitor
In short: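 Rpn13 pre-incubated with fluorescein-labelled test peptoid to form the complex, then challenged with increasing amounts of unlabelled competitor: either a covalent Rpn13 inhibitor reported to react at Cys88, or the unlabelled form of the same peptoid. Read-out is the change in fluorescence polarization.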

Rpn13 [2] = biological target: T1, Rpn13; details: assay not described; cited from earlier work

T1 sequence (Q16186 whole entry): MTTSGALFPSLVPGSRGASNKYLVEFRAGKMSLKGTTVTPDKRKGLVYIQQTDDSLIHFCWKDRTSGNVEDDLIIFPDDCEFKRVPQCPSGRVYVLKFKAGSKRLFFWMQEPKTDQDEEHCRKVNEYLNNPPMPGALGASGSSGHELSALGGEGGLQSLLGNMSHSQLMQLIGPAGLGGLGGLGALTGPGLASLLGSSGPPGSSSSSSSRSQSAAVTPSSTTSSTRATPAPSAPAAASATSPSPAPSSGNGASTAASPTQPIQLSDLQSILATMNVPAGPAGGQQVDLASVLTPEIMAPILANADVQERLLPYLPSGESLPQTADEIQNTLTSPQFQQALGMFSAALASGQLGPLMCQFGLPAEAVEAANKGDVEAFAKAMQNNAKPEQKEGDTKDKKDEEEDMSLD

effect on hydrolysis of the fluorogenic peptide (fluorescence) (Purified 26S proteasome): dose-sensitive decrease of fluorescence
Compound: CC(C)C[C@H](NC(=O)[C@H](Cc1ccccc1)NC(=O)c1cnccn1)B(O)O [Bortezomib]

Compound: CC(C)C[C@@H](C=O)NC(=O)[C@H](CC(C)C)NC(=O)[C@H](CC(C)C)NC(=O)OCc1ccccc1 [MG-132] (Cbz-Leu-Leu-Leu-aldehyde)
cell death of HEK-293T cells at 100 μM (HEK-293T cells): no significant cell death
accumulation of ubiquitylated proteins (HEK293-T cells): accumulation of ubiquitylated proteins does occur

Compound: Cl.N[C@@H](Cc1ccccc1)C(=O)N1C/C(=C/c2ccc(Cl)c(Cl)c2)C(=O)/C(=C\c2ccc(Cl)c(Cl)c2)C1 [RA-190]
competition of the fluorescently labeled 11-Rpn13 complex (FP signal) (Rpn13 [1]): insensitive
pIC50 (Rpn13 [2]): 7.00
